bIAP inh = bovine intestinal alkaline phosphatase inhibitors, primary screen, selectivity assay for TNAP inhibitor project, biochemical, bovine IAP, CDP-star luminescence | inhibition, % at 20 µM | AID 1019, 2008 | 190,000 tested, under 10 active | purified bovine IAP, 30 min;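 active = over 50% inhibition of intestinal alkaline phosphatase at 20 µM in the single-dose screen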
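test system = bovine IAP enzyme | medium = DEA buffer 100 mM, pH 9.8, with MgCl2 1.0 mM, ZnCl2 0.02 mM | detection = luminescence | dosing = single compound dose of 20 µM, 2% DMSO final | incubation = 30 min reaction at room temperature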
bIAP act = bovine intestinal alkaline phosphatase activators, primary screen, biochemical, bovine IAP, CDP-star luminescence; AID 1016, 2008; activation factor at 20 µM; 0.17% of 200,000 active; purified bovine IAP, 30 min; stronger effect = higher value; fold of DMSO-control signal, blank-subtracted;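 active = activation factor of 2 or more at 20 µM, a signal rise over negative controls twice the positive control's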
hIAP inh = human IAP inhibitors, primary screen, biochemical, luminescence, uHTS. Intestinal-type alkaline phosphatase (Homo sapiens), P09923. inhibition, % at 10 µM. 0.12% of 330,000 active. purified IAP, CDP-Star luminescence, 30 min;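 active = inhibition reaching a set limit with compound at 10 µM in the primary screen, cut at about 35% in these data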;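 note: plate controls were DMSO wells with enzyme for no effect and no-enzyme buffer wells for full effect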
Target sequence (P09923 whole entry, looked up): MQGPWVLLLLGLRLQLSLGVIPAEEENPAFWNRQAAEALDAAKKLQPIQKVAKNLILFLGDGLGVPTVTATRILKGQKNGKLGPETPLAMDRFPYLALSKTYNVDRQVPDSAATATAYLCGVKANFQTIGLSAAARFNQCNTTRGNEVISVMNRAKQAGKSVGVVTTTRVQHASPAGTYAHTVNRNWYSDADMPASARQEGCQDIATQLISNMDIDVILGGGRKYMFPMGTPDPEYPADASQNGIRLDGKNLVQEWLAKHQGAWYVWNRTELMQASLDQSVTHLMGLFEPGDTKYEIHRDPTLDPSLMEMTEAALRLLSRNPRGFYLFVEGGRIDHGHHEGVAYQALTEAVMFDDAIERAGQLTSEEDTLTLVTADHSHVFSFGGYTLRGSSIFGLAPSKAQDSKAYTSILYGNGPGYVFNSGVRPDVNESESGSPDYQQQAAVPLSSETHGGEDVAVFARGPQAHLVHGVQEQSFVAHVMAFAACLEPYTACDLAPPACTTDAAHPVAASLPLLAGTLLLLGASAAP
mIAP activ = activators of mouse IAP, primary screen, biochemical, luminescence, uHTS; intestinal alkaline phosphatase [Mus musculus]; muIAP, CDP-Star luminescence, 30 min; stronger effect = higher value; 1 = vehicle-only enzyme signal, 0 = enzyme-free wells; activation factor at 10 µM; 0.24% of 330,000 active; AID 2805, 2010;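 active = activation factor of at least 2 at 20 µM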
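also added = chemiluminescent substrate CDP-Star | test system = mouse IAP enzyme | signal = chemiluminescence readout | compound = DMSO-dissolved test compounds | incubation = 30 min at room temperature | benchmarks = DMSO wells, no-enzyme wells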
mIAP inh = inhibitors of mouse IAP, primary screen, biochemical, luminescence, uHTS | intestinal alkaline phosphatase [Mus musculus] | purified mouse IAP, CDP-Star luminescence, 30 min | inhibition, % at 10 µM | 0.2% of 330,000 active | AID 2806, 2010;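 active = inhibition of at least 40% at 10 µM in the primary screen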;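 note: plate controls were DMSO with enzyme for no effect and no enzyme wells for full effect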
hIAP activ = human IAP activators, primary screen, biochemical, luminescence, uHTS; purified human IAP, CDP-Star luminescence, 30 min; stronger effect = higher value; 1 = vehicle-only enzyme, 0 = enzyme-free background; activation factor at 10 µM; 0.16% of 330,000 active; Intestinal-type alkaline phosphatase (Homo sapiens), P09923; AID 2524, 2010;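 active = activation factor of the enzyme at least 2-fold when tested at 20 µM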
hIAP act conf = human IAP activators, confirmation, biochemical, luminescence, single concentration, uHTS hits | shares compounds with hIAP activ | purified IAP, CDP-Star luminescence, 30 min; stronger effect = lower value | activation (%Activity, negative = activation), % at 8.3 µM | 10% of 880 active | AID 434926, 2010;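 active = at least twofold enzyme activation in any of six single-dose repeats, which the averaged readout prints as negative percent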
* marks the source's active call; other numbers are inactive results; / = no result given; + = active, no number; ! = not active in a repeat. Only some compounds are listed: those with a hit (about 0.79% of all), similar ones and a draw of the others.

SMILES | bIAP inh | bIAP act | hIAP inh | mIAP activ | mIAP inh | hIAP activ | hIAP act conf
Cn1cc(C(=O)NS(=O)(=O)Nc2ccc(Br)cc2)c2ccccc21 | / | / | 38* | 0.99 | 1 | 0.62 | -7
COC(=O)c1ccc(C(=O)OC)c(NC(=O)Nc2ccc3c(c2)OCO3)c1 | 10 | 0.9 | -124 | 0.95 | 4 | 2.2* | +
COc1ccc(S(=O)(=O)N2CCN(CC(=O)c3ccc(O)c(O)c3)CC2)cc1 | / | / | 39* | 0.71 | 29 | 0.61 | -19
N#C/C(=N\Nc1ccc([N+](=O)[O-])cc1)C(N)=S | / | / | 35* | 0.66 | 34 | 0.65 | -9
Cn1cc(C(=O)Nc2ccc(Cl)cc2)c(C(F)(F)F)n1 | 12 | 0.9 | 0 | 0.95 | 5 | 1 | /
CCCOc1ccc(C2C(C(=O)c3ccco3)=C(O)C(=O)N2CCN2CCOCC2)cc1OC (stereo not drawn) | 3 | 1 | -5 | 0.99 | 1 | 1.1 | /
Oc1ccc(-c2csc(-c3cccnc3)n2)cc1O | / | / | 41* | 0.75 | 25 | 0.59 | 6
COc1cc([N+](=O)[O-])ccc1NC(=O)NCC1CCN(Cc2ccc(Cl)cc2)CC1 | / | / | 8 | 1 | -2 | 0.92 | /
COc1cc(CNCc2ccccn2)ccc1OCc1ccc(Cl)cc1 | 12 | 0.9 | -20 | 1.1 | -14 | 1.2 | /
NC(=S)NNC(=O)COc1ccccc1O | / | / | -115 | 0.67 | 33 | 2.1* | -3
CCOC(=O)NC(=O)COC(=O)c1cccc2ccccc12 | -7 | 1.1 | -11 | 1.1 | -10 | 1.1 | /
CC(=O)Nc1ccc(NC(=O)Nc2ccc(C)c(C)c2)cc1 | -5 | 1.1 | 22 | 1.2 | -20 | 0.79 | /
O=C(CN1CCOCC1)Nc1ncccn1 | 6 | 0.9 | -2 | 1 | -5 | 1 | /
COc1cc(/C=C2\SC(=S)N(N3CCOCC3)C2=O)ccc1O | / | / | 44* | 0.66 | 34 | 0.56 | -24
Cc1cc(=O)[nH]c(-n2[nH]c3c(c2=O)CCCC3)n1 | -49 | 1.5 | -133 | 0.81 | 19 | 2.3* | 56
S=C(NCc1ccccn1)Nc1cccc(Cl)c1 | 4 | 1 | 6 | 1.2 | -17 | 0.94 | /
O=C(CSc1nnc(Cc2ccccc2)n1-c1ccccc1)NNC(=O)Cc1ccccc1 | -61 | 1.6 | -114 | 1 | 0 | 2.1* | -46
O=C(O)CCC(=O)Nc1ccccc1C(=O)NC1CCCCC1 | 11 | 0.9 | -110 | 1 | 0 | 2.1* | -6
C=C(C)CSc1nc(N)c(C#N)c(-c2ccc(C)cc2)c1C#N | 27 | 0.7 | -15 | 1 | -4 | 1.1 | /
O=C(COc1ccccc1)NCC(=O)N/N=C/c1ccc(O)cc1O | / | / | -105 | 1 | 0 | 2.1* | -4
COc1ccc(/C=C/C(=O)c2ccc(C)c([N+](=O)[O-])c2)cc1O | 24 | 0.8 | 13 | 0.82 | 18 | 0.87 | /
CC1=Nc2ccccc2N=C(NC(=O)CSC(=S)N2CCN(C)CC2)C1c1ccccc1 (stereo not drawn) | / | / | -143 | 1.2 | -16 | 2.4* | 4
Cc1cc(-n2c(=S)sc3c(=O)n(-c4ccc(F)cc4)c(SCC(=O)O)nc32)ccc1Cl | / | / | 2 | 0.92 | 8 | 0.98 | /
COc1ccccc1C(=O)NCC(=O)NCc1cc(=O)n(C)c(=O)n1C | / | / | 39* | 0.94 | 6 | 0.61 | -5
